Residues, ends and D or L forms follow the SMILES beside them.
Experiments:
[1] = target: Glucagon-like peptide 1 receptor (Homo sapiens, UniProt P43220); experiment: Agonist activity at human GLP-1 receptor expressed in HEK293 cells assessed as induction of cAMP accumulation incubated for 30 mins by HTRF assay; format: functional, cell-based
How it was run: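 HEK-293 cells stably expressing human receptor, grown in DMEM/10% FBS, frozen, thawed and washed in HBSS/20 mM HEPES/0.1% HSA; resuspended with 2 mM IBMX. 5000 cells/well incubated with peptide 30 min at room temperature; cAMP by HTRF kit, 1 h with reagents in lysis buffer, 665/620 nm fluorescence ratio.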

Glucagon receptor = Glucagon receptor (Homo sapiens, UniProt P47871); experiment: Agonist activity at human glucagon receptor expressed in HEK293 cells assessed as induction of cAMP accumulation incubated for 30 mins by HTRF assay; format: functional, cell-based
Sequence of Glucagon receptor (P47871 whole entry): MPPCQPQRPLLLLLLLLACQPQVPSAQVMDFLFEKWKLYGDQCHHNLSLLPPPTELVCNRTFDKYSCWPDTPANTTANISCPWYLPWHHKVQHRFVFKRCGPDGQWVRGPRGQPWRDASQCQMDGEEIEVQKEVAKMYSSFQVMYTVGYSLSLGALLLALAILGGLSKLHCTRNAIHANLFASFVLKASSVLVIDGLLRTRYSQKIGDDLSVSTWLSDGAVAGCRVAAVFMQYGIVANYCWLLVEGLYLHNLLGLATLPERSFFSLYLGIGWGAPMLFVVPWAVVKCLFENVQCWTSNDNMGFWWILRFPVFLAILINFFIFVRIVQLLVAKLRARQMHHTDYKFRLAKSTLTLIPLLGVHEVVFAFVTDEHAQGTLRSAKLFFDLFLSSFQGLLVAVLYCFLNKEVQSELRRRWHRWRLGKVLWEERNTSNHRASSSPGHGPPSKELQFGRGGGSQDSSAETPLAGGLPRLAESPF

Sequence of Glucagon-like peptide 1 receptor (P43220 whole entry): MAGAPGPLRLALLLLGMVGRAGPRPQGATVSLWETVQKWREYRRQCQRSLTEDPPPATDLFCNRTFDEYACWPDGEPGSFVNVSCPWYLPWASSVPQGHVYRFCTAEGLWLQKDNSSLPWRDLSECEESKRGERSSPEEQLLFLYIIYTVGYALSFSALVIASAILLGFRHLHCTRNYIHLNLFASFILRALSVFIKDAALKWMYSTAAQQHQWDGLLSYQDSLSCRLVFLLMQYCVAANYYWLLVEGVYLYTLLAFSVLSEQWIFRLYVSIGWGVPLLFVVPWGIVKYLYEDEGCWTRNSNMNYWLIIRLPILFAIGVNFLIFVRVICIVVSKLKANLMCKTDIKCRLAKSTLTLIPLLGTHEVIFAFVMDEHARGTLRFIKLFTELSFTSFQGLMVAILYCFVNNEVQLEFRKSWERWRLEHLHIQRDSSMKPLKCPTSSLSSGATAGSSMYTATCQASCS

Structure (SMILES)	EC50 [1] [nM]	EC50 (Glucagon receptor) [nM]
CC[C@H](C)[C@H](NC(=O)[C@H](Cc1ccccc1)NC(=O)[C@H](CC(=O)O)NC(=O)[C@H](CCC(N)=O)NC(=O)[C@H](C)NC(=O)[C@H](CCCNC(=N)N)NC(=O)[C@H](CCCNC(=N)N)NC(=O)[C@H](CO)NC(=O)[C@H](CC(=O)O)NC(=O)[C@H](CCSC)NC(=O)[C@H](CCC(N)=O)NC(=O)[C@H](CCCCN)NC(=O)[C@H](CO)NC(=O)[C@H](CC(C)C)NC(=O)[C@H](CC(=O)O)NC(=O)[C@H](CO)NC(=O)[C@@H](NC(=O)[C@H](Cc1ccccc1)NC(=O)[C@@H](NC(=O)CNC(=O)[C@H](CCC(N)=O)NC(=O)[C@@H](CO)NC(=O)[C@@H](N)Cc1cnc[nH]1)[C@@H](C)O)[C@@H](C)O)C(=O)N[C@@H](CCC(=O)O)C(=O)N[C@@H](Cc1c[nH]c2ccccc12)C(=O)N[C@@H](CC(C)C)C(=O)N[C@@H](CCCCN)C(=O)N[C@@H](CC(N)=O)C(=O)NCC(=O)NCC(=O)N1CCC[C@H]1C(=O)N[C@@H](CO)C(=O)N[C@@H](CO)C(=O)NCC(=O)N[C@@H](C)C(=O)N1CCC[C@H]1C(=O)N1CCC[C@H]1C(=O)N1CCC[C@H]1C(=O)N[C@@H](CO)C(N)=O	0.0754	0.122
CC[C@H](C)[C@H](NC(=O)[C@H](Cc1ccccc1)NC(=O)[C@H](CC(=O)O)NC(=O)[C@H](CCC(N)=O)NC(=O)[C@H](C)NC(=O)[C@H](CCCNC(=N)N)NC(=O)[C@H](CCCNC(=N)N)NC(=O)[C@H](CO)NC(=O)[C@H](CC(=O)O)NC(=O)[C@H](CCSC)NC(=O)[C@H](CCC(N)=O)NC(=O)[C@H](CCCCN)NC(=O)[C@H](CO)NC(=O)[C@H](CC(C)C)NC(=O)[C@H](CC(=O)O)NC(=O)[C@H](CO)NC(=O)[C@@H](NC(=O)[C@H](Cc1ccccc1)NC(=O)[C@@H](NC(=O)CNC(=O)[C@H](CCC(N)=O)NC(=O)[C@@H](CO)NC(=O)[C@@H](N)Cc1cnc[nH]1)[C@@H](C)O)[C@@H](C)O)C(=O)N[C@@H](CCC(=O)O)C(=O)N[C@@H](Cc1c[nH]c2ccccc12)C(=O)N[C@@H](CC(C)C)C(=O)N[C@@H](CCCCN)C(=O)N[C@H]1CCCCNC(=O)CC[C@@H](C(=O)NCC(=O)N[C@@H](C)C(=O)N2CCC[C@H]2C(=O)N2CCC[C@H]2C(=O)N2CCC[C@H]2C(=O)N[C@@H](CO)C(N)=O)NC(=O)[C@H](CO)NC(=O)[C@@H]2CCCN2C(=O)CNC(=O)CNC1=O	0.00813	0.0596
CC[C@H](C)[C@H](NC(=O)[C@H](Cc1ccccc1)NC(=O)[C@H](CC(=O)O)NC(=O)[C@H](CCC(N)=O)NC(=O)[C@H](C)NC(=O)[C@]1(C)CCC/C=C\CCC[C@](C)(NC(=O)[C@H](CCC(N)=O)NC(=O)[C@H](CCCCN)NC(=O)[C@H](CO)NC(=O)[C@H](CC(C)C)NC(=O)[C@H](CC(=O)O)NC(=O)[C@H](CO)NC(=O)[C@@H](NC(=O)[C@H](Cc2ccccc2)NC(=O)[C@@H](NC(=O)CNC(=O)[C@H](CCC(N)=O)NC(=O)[C@@H](CO)NC(=O)[C@@H](N)Cc2cnc[nH]2)[C@@H](C)O)[C@@H](C)O)C(=O)N[C@@H](CC(=O)O)C(=O)N[C@@H](CO)C(=O)N[C@@H](CCCNC(=N)N)C(=O)N1)C(=O)N[C@@H](CCC(=O)O)C(=O)N[C@@H](Cc1c[nH]c2ccccc12)C(=O)N[C@@H](CC(C)C)C(=O)N[C@@H](CCCCN)C(=O)N[C@@H](CC(N)=O)C(=O)NCC(=O)NCC(=O)N1CCC[C@H]1C(=O)N[C@@H](CO)C(=O)N[C@@H](CO)C(=O)NCC(=O)N[C@@H](C)C(=O)N1CCC[C@H]1C(=O)N1CCC[C@H]1C(=O)N1CCC[C@H]1C(=O)N[C@@H](CO)C(N)=O	0.0012	8.43
CC[C@H](C)[C@H](NC(=O)[C@H](Cc1ccccc1)NC(=O)[C@H](CC(=O)O)NC(=O)[C@H](CCC(N)=O)NC(=O)[C@H](C)NC(=O)[C@]1(C)CCC/C=C/CCC[C@](C)(NC(=O)[C@H](CCC(N)=O)NC(=O)[C@H](CCCCN)NC(=O)[C@H](CO)NC(=O)[C@H](CC(C)C)NC(=O)[C@H](CC(=O)O)NC(=O)[C@H](CO)NC(=O)[C@@H](NC(=O)[C@H](Cc2ccccc2)NC(=O)[C@@H](NC(=O)CNC(=O)[C@H](CCC(N)=O)NC(=O)[C@H](CO)NC(=O)[C@@H](N)Cc2cnc[nH]2)[C@@H](C)O)[C@@H](C)O)C(=O)N[C@@H](CC(=O)O)C(=O)N[C@@H](CO)C(=O)N[C@@H](CCCNC(=N)N)C(=O)N1)C(=O)N[C@@H](CCC(=O)O)C(=O)N[C@@H](Cc1c[nH]c2ccccc12)C(=O)N[C@@H](CC(C)C)C(=O)N[C@@H](CCCCN)C(=O)N[C@@H](CC(N)=O)C(=O)NCC(=O)NCC(=O)N1CCC[C@H]1C(=O)N[C@@H](CO)C(=O)N[C@@H](CO)C(=O)NCC(=O)N[C@@H](C)C(=O)N1CCC[C@H]1C(=O)N1CCC[C@H]1C(=O)N1CCC[C@H]1C(=O)N[C@@H](CO)C(N)=O	0.0004	0.369
CC[C@H](C)[C@H](NC(=O)[C@H](Cc1ccccc1)NC(=O)[C@H](CC(=O)O)NC(=O)[C@@H]1CCC(=O)NCCCC[C@H](NC(=O)[C@H](CC(=O)O)NC(=O)[C@H](CCSC)NC(=O)[C@H](CCC(N)=O)NC(=O)[C@H](CCCCN)NC(=O)[C@H](CO)NC(=O)[C@H](CC(C)C)NC(=O)[C@H](CC(=O)O)NC(=O)[C@H](CO)NC(=O)[C@@H](NC(=O)[C@H](Cc2ccccc2)NC(=O)[C@@H](NC(=O)CNC(=O)[C@H](CCC(N)=O)NC(=O)[C@@H](CO)NC(=O)[C@@H](N)Cc2cnc[nH]2)[C@@H](C)O)[C@@H](C)O)C(=O)N[C@@H](CCCNC(=N)N)C(=O)N[C@@H](CCCNC(=N)N)C(=O)N[C@@H](C)C(=O)N1)C(=O)N[C@@H](CCC(=O)O)C(=O)N[C@@H](Cc1c[nH]c2ccccc12)C(=O)N[C@@H](CC(C)C)C(=O)N[C@@H](CCCCN)C(=O)N[C@@H](CC(N)=O)C(=O)NCC(=O)NCC(=O)N1CCC[C@H]1C(=O)N[C@@H](CO)C(=O)N[C@@H](CO)C(=O)NCC(=O)N[C@@H](C)C(=O)N1CCC[C@H]1C(=O)N1CCC[C@H]1C(=O)N1CCC[C@H]1C(=O)N[C@@H](CO)C(N)=O	0.0064	0.0078
CC[C@H](C)[C@@H]1NC(=O)[C@H](Cc2ccccc2)NC(=O)[C@@H](NC(=O)[C@H](CCC(N)=O)NC(=O)[C@H](C)NC(=O)[C@H](CCCNC(=N)N)NC(=O)[C@H](CCCNC(=N)N)NC(=O)[C@H](CO)NC(=O)[C@H](CC(=O)O)NC(=O)[C@H](CCSC)NC(=O)[C@H](CCC(N)=O)NC(=O)[C@H](CCCCN)NC(=O)[C@H](CO)NC(=O)[C@H](CC(C)C)NC(=O)[C@H](CC(=O)O)NC(=O)[C@H](CO)NC(=O)[C@@H](NC(=O)[C@H](Cc2ccccc2)NC(=O)[C@@H](NC(=O)CNC(=O)[C@H](CCC(N)=O)NC(=O)[C@H](CO)NC(=O)[C@@H](N)Cc2cnc[nH]2)[C@@H](C)O)[C@@H](C)O)CSCc2cc3cc(c2)CSC[C@@H](C(=O)N2CCC[C@H]2C(=O)N2CCC[C@H]2C(=O)N2CCC[C@H]2C(=O)N[C@@H](CO)C(N)=O)NC(=O)CNC(=O)[C@H](CO)NC(=O)[C@@H](CO)NC(=O)[C@@H]2CCCN2C(=O)CNC(=O)CNC(=O)[C@H](CSC3)NC(=O)[C@H](CCCCN)NC(=O)[C@H](CC(C)C)NC(=O)[C@H](Cc2c[nH]c3ccccc23)NC(=O)[C@H](CCC(=O)O)NC1=O	0.194	0.578
CC[C@H](C)[C@H](NC(=O)[C@H](Cc1ccccc1)NC(=O)[C@H](CC(=O)O)NC(=O)[C@H](CCC(N)=O)NC(=O)[C@H](C)NC(=O)[C@H](CCCNC(=N)N)NC(=O)[C@H](CCCNC(=N)N)NC(=O)[C@H](CO)NC(=O)[C@H](CC(=O)O)NC(=O)[C@@H]1CCC(=O)NCCCC[C@H](NC(=O)[C@H](CC(=O)O)NC(=O)[C@H](CO)NC(=O)[C@@H](NC(=O)[C@H](Cc2ccccc2)NC(=O)[C@@H](NC(=O)CNC(=O)[C@H](CCC(N)=O)NC(=O)[C@H](CO)NC(=O)[C@@H](N)Cc2cnc[nH]2)[C@@H](C)O)[C@@H](C)O)C(=O)N[C@@H](CO)C(=O)N[C@@H](CCCCN)C(=O)N[C@@H](CCC(N)=O)C(=O)N1)C(=O)N[C@@H](CCC(=O)O)C(=O)N[C@@H](Cc1c[nH]c2ccccc12)C(=O)N[C@@H](CC(C)C)C(=O)N[C@@H](CCCCN)C(=O)N[C@@H](CC(N)=O)C(=O)NCC(=O)NCC(=O)N1CCC[C@H]1C(=O)N[C@@H](CO)C(=O)N[C@@H](CO)C(=O)NCC(=O)N[C@@H](C)C(=O)N1CCC[C@H]1C(=O)N1CCC[C@H]1C(=O)N1CCC[C@H]1C(=O)N[C@@H](CO)C(N)=O (HELM PEPTIDE1{H.S.Q.G.T.F.T.S.D.K.S.K.Q.E.D.S.R.R.A.Q.D.F.I.E.W.L.K.N.G.G.P.S.S.G.A.P.P.P.S.[am]}$PEPTIDE1,PEPTIDE1,10:R3-14:R3$$$V2.0)	0.0475	–
CC[C@H](C)[C@@H]1NC(=O)[C@H](Cc2ccccc2)NC(=O)[C@@H](NC(=O)[C@H](CCC(N)=O)NC(=O)[C@H](C)NC(=O)[C@H](CCCNC(=N)N)NC(=O)[C@H](CCCNC(=N)N)NC(=O)[C@H](CO)NC(=O)[C@H](CC(=O)O)NC(=O)[C@H](CCSC)NC(=O)[C@H](CCC(N)=O)NC(=O)[C@H](CCCCN)NC(=O)[C@H](CO)NC(=O)[C@H](CC(C)C)NC(=O)[C@H](CC(=O)O)NC(=O)[C@H](CO)NC(=O)[C@@H](NC(=O)[C@H](Cc2ccccc2)NC(=O)[C@@H](NC(=O)CNC(=O)[C@H](CCC(N)=O)NC(=O)[C@H](CO)NC(=O)[C@@H](N)Cc2cnc[nH]2)[C@@H](C)O)[C@@H](C)O)CSCc2cccc(c2)CSC[C@@H](C(=O)N2CCC[C@H]2C(=O)N2CCC[C@H]2C(=O)N2CCC[C@H]2C(=O)N[C@@H](CO)C(N)=O)NC(=O)CNC(=O)[C@H](CO)NC(=O)[C@H](CO)NC(=O)[C@@H]2CCCN2C(=O)CNC(=O)CNC(=O)[C@H](CC(N)=O)NC(=O)[C@H](CCCCN)NC(=O)[C@H](CC(C)C)NC(=O)[C@H](Cc2c[nH]c3ccccc23)NC(=O)[C@H](CCC(=O)O)NC1=O (HELM PEPTIDE1{H.S.Q.G.T.F.T.S.D.L.S.K.Q.M.D.S.R.R.A.Q.C.F.I.E.W.L.K.N.G.G.P.S.S.G.C.P.P.P.S.[am]}|CHEM1{[c1cc(C[*:1])cc(C[*:2])c1]}$PEPTIDE1,CHEM1,21:R3-1:R1|PEPTIDE1,CHEM1,35:R3-1:R2$$$V2.0)	0.0249	–

Source: ChEMBL document CHEMBL4665843, “Automated Design of Macrocycles for Therapeutic Applications: From Small Molecules to Peptides and Proteins” (J Med Chem, 2020)
